Key:
Rattus norvegicus [1] = experiment: AUClast in Sprague-Dawley rat assessed as salicylic acid at 300 mg/kg, po measured up to 24 hrs post dose; type: ADME, organism-based; parameters: time < 24 hr, dose 300 mg/kg, route oral; settings: in vivo
Outline: (§1)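 Single oral dose of 300 mg/kg to Sprague Dawley rats. Plasma collected at 0, 0.5, 1, 2, 4, 8 and 24 hr. Analytes were the parent, the salicylate-linker and linker-DHA metabolites, salicylic acid and salicyluric acid; Cmax and AUClast derived.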

[2] = Plasma concentration in Sprague-Dawley rat at 300 mg/kg, po administered for 7 days measured 4 hrs post dose on day 7; type: ADME, organism-based
Outline: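 Male Sprague Dawley rats in groups of 4 received 300 mg/kg orally once daily for up to 14 days. Animals were sacrificed on days 1, 3, 7 and 14, with plasma and tissues (brain, epididymal fat, liver, muscle) collected 4 h after dosing. Samples were analysed by LC/MS/MS for parent compound, salicylic acid and salicyluric acid.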

Rattus norvegicus [3] = experiment: AUClast in Sprague-Dawley rat assessed as salicylate-linker metabolite N-(2-aminoethyl)-2-hydroxy-benzamide at 300 mg/kg, po measured up to 24 hrs post dose; type: ADME, organism-based; parameters: time < 24 hr, dose 300 mg/kg, route oral; settings: in vivo; outline: as §1
[4] = AUClast in Sprague-Dawley rat at 300 mg/kg, po measured up to 24 hrs post dose; type: ADME, organism-based; parameters: dose 300 mg/kg, time < 24 hr, route oral; settings: in vivo; outline: as §1
Rattus norvegicus [5] = experiment: Cmax in Sprague-Dawley rat assessed as salicyluric acid at 300 mg/kg, po measured up to 24 hrs post dose; type: ADME, organism-based; parameters: dose 300 mg/kg, route oral; settings: in vivo; outline: as §1
Rattus norvegicus [6] = experiment: Cmax in Sprague-Dawley rat assessed as salicylic acid at 300 mg/kg, po measured up to 24 hrs post dose; type: ADME, organism-based; parameters: dose 300 mg/kg, route oral; settings: in vivo; outline: as §1
Muscle tissue = experiment: Drug metabolism in Sprague-Dawley rat muscle assessed as salicyluric acid formation at 300 mg/kg, po administered for 7 days measured 4 hrs post dose on day 7; type: ADME, organism-based; settings: in vivo
Outline: (§2)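 Male Sprague Dawley rats, groups of 4, dosed orally at 300 mg/kg once daily for 14 days. Animals killed on days 1, 3, 7 and 14, with plasma, brain, epididymal fat, liver and muscle taken 4 hr after dosing. Parent, salicylic acid and salicyluric acid were measured.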

[7] = Drug uptake in Sprague-Dawley rat epididymal fat at 300 mg/kg, po administered for 7 days measured 4 hrs post dose on day 7; type: ADME, organism-based, Epididymal fat pad; settings: read-out: Drug uptake; outline: as §2
Plasma = experiment: Metabolic stability in rat plasma at 5 uM up to 2 hrs by LC-MS-MS analysis; type: ADME, cell-free
Outline: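 Plasma from each species diluted to 50% with 0.05 M PBS pH 7.4 and prewarmed to 37 °C; compound added at 5 µM final (from DMSO stock diluted in MeOH); triplicate incubations at 37 °C, sampled at 0, 30, 60, 120 min, quenched with acetonitrile containing internal standard, centrifuged, analysed by LC/MS/MS.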

Rattus norvegicus [8] = experiment: Cmax in portal vein cannulated Sprague-Dawley rat assessed nicotinuric acid at 30 mg/kg, po measured up to 140 mins; type: ADME, organism-based; parameters: dose 30 mg/kg, route oral; settings: in vivo
Outline: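 Sprague Dawley rats surgically fitted with indwelling jugular vein and portal vein cannulas; oral dosing, then serial blood draws from both portal and jugular veins at 10, 20, 40 min and 1, 2, 4, 6 hr post dose; plasma analysed for parent and metabolites by LC/MS/MS.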

Intestine = experiment: Drug metabolism in Sprague-Dawley rat intestine assessed as linker EPA metabolite (5Z,8Z,11Z,14Z,17Z)-N-(2-aminoethyl)icosa-5,8,11,14,17-pentaenamide formation at 300 mg/kg, qd administered through oral gavage for 7 days measured 2 hrs post last dose by LC/MS/MS analysis; type: ADME, organism-based; settings: in vivo
Rattus norvegicus [9] = experiment: Cmax in Sprague-Dawley rat assessed as nicotinuric acid at 100 mg/kg, po administered as single dose measured up to 6 hrs post dose by LC/MS/MS analysis; type: ADME, organism-based; parameters: dose 100 mg/kg, route oral; settings: in vivo
Outline: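 Single oral dose to Sprague Dawley rats; plasma collected at 0.25, 0.5, 1, 2, 4 and 6 hr; analytes in plasma quantified by LC/MS/MS.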

AUClast (Rattus norvegicus [1]) [ng·h/mL]	concentration at 4 h [2] [ng/mL]	AUClast (Rattus norvegicus [3]) [ng·h/mL]	AUC(0-t) at 24 h [4] [ng·h/mL]	Cmax (Rattus norvegicus [5]) [ng/mL]	Cmax (Rattus norvegicus [6]) [ng/mL]	Drug metabolism (Muscle tissue) [ng/g]	concentration at 4 h [7] [ng/g]	Structure (SMILES)	Stability (Plasma)	Cmax (Rattus norvegicus [8]) [ng/mL]	Drug metabolism (Intestine) [ng/g]	Cmax (Rattus norvegicus [9]) [ng/mL]
229	116	2611	1940	563	75	165.21	772	CC/C=C\C/C=C\C/C=C\C/C=C\C/C=C\C/C=C\CCC(=O)NCCNC(=O)c1ccccc1O [EDASALONEXENT]	–	–	–	–
–	–	–	–	–	–	–	–	CC/C=C\C/C=C\C/C=C\C/C=C\C/C=C\CCCC(=O)NCCNC(=O)c1cccnc1	Stable	125	74	1131
